Test results reported in ChEMBL document CHEMBL1250546, “Synthesis of non-purine analogs of 6-aryl-9-benzylpurines, and their antimycobacterial activities. Compounds modified in the imidazole ring” (Bioorg Med Chem, 2010).
Converted amounts (≈) assume the structure as drawn.

Legend:
Format in all cases: functional
[1] = test system: Mycobacterium tuberculosis; experiment: Antibacterial activity against streptomycin-resistant Mycobacterium tuberculosis after 7 days by microplate alamar blue assay; conditions: 168 h
[2] = test system: Mycobacterium tuberculosis; experiment: Antibacterial activity against clofazimine-resistant Mycobacterium tuberculosis after 7 days by microplate alamar blue assay; conditions: 168 h
[3] = test system: Mycobacterium tuberculosis; experiment: Antibacterial activity against isoniazid-resistant Mycobacterium tuberculosis after 7 days by microplate alamar blue assay; conditions: 168 h
Summary of the method: (§1)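 Microplate alamar blue assay in 7H12 medium against M. tuberculosis H37Rv ATCC 27294 and against rifampicin-, isoniazid-, streptomycin- and kanamycin-resistant Mtb strains. Bacteria were incubated with test samples for 7 days, then fluorescence was read. MIC is the lowest concentration giving at least a 90% fluorescence reduction relative to untreated controls.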

[4] = test system: Mycobacterium tuberculosis; experiment: Antibacterial activity against multidrug-resistant Mycobacterium tuberculosis H37Rv carrying luxAB incubated for 10 days under low oxygen followed by 28 hrs normoxic recovery by low-oxygen-recovery assay
Summary of the method: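 Low-oxygen-recovery assay using low-oxygen-adapted M. tuberculosis H37Rv luxAB, which carries a luciferase reporter, in 7H12 medium in microplate format. Cultures were incubated 10 days under low oxygen, then given 28 h of normoxic recovery before luminescence was read. MIC is the lowest concentration giving at least a 90% luminescence reduction relative to untreated controls.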

[5] = test system: Mycobacterium tuberculosis; experiment: Antibacterial activity against rifampicin-resistant Mycobacterium tuberculosis after 7 days by microplate alamar blue assay; conditions: 168 h
[6] = test system: Mycobacterium tuberculosis; experiment: Antibacterial activity against kanamycin-resistant Mycobacterium tuberculosis after 7 days by microplate alamar blue assay; conditions: 168 h; summary of the method: as §1
[7] = test system: Mycobacterium tuberculosis; experiment: Antibacterial activity against multidrug-resistant Mycobacterium tuberculosis H37Rv carrying luxAB at 128 uM incubated for 10 days under low oxygen followed by 28 hrs normoxic recovery by low-oxygen-recovery assay relative to control

Compound: COc1ccc(Cn2ccc3c(-c4ccco4)nc(OC)nc32)cc1
- MIC [1]: 0.09 µM (≈ 0.0302 µg/mL)
- MIC [2]: 0.07 µM (≈ 0.0235 µg/mL)
- MIC [3]: 0.09 µM (≈ 0.0302 µg/mL)
- MIC [4]: 87 µM (≈ 29.2 µg/mL)
- MIC [5]: 0.09 µM (≈ 0.0302 µg/mL)
- MIC [6]: 0.1 µM (≈ 0.0335 µg/mL)

Compound: COc1ccc(Cn2cnc3c(-c4ccco4)nc(Cl)nc32)cc1
- MIC [1]: 0.56 µM (≈ 0.191 µg/mL)
- MIC [2]: 0.47 µM (≈ 0.16 µg/mL)
- inhibition at 128 µM [7]: 82%
- MIC [3]: 0.15 µM (≈ 0.0511 µg/mL)
- MIC [4]: > 128 µM
- MIC [5]: 0.15 µM (≈ 0.0511 µg/mL)
- MIC [6]: 0.16 µM (≈ 0.0545 µg/mL)

Compound: NNC(=O)c1ccncc1 [ISONIAZID]
- MIC [1]: 0.24 µM (≈ 0.0329 µg/mL)
- MIC [3]: > 8 µM
- MIC [5]: 0.25 µM (≈ 0.0343 µg/mL)
- MIC [6]: 0.39 µM (≈ 0.0535 µg/mL)

Compound: COc1ccc(Cn2nnc3c(-c4ccco4)ncnc32)cc1
- inhibition at 128 µM [7]: 61%
- MIC [4]: > 128 µM

Compound: O=[N+]([O-])c1cn2c(n1)OC[C@@H](OCc1ccc(OC(F)(F)F)cc1)C2 [PRETOMANID]
- MIC [1]: 0.1 µM (≈ 0.0359 µg/mL)
- MIC [2]: 0.54 µM (≈ 0.194 µg/mL)
- MIC [3]: 0.07 µM (≈ 0.0251 µg/mL)
- MIC [5]: 0.17 µM (≈ 0.0611 µg/mL)
- MIC [6]: 0.22 µM (≈ 0.079 µg/mL)

Compound: COc1ccc(Cn2ccc3c(-c4ccco4)nc(Cl)nc32)cc1
- MIC [1]: 0.08 µM (≈ 0.0272 µg/mL)
- MIC [2]: 0.06 µM (≈ 0.0204 µg/mL)
- inhibition at 128 µM [7]: 88%
- MIC [3]: 0.12 µM (≈ 0.0408 µg/mL)
- MIC [4]: > 128 µM
- MIC [5]: 0.1 µM (≈ 0.034 µg/mL)
- MIC [6]: 0.1 µM (≈ 0.034 µg/mL)

Compound: COc1c(N2C[C@@H]3CCCN[C@@H]3C2)c(F)cc2c(=O)c(C(=O)O)cn(C3CC3)c12 [MOXIFLOXACIN]
- MIC [3]: 0.3 µM (≈ 0.12 µg/mL)
- MIC [6]: 0.34 µM (≈ 0.136 µg/mL)

Compound: COc1ccc(Cn2ccc3c(-c4cccs4)ncnc32)cc1
- MIC [1]: 0.26 µM (≈ 0.0836 µg/mL)
- MIC [2]: 0.18 µM (≈ 0.0579 µg/mL)
- MIC [3]: 0.14 µM (≈ 0.045 µg/mL)
- MIC [4]: 60 µM (≈ 19.3 µg/mL)
- MIC [5]: 0.13 µM (≈ 0.0418 µg/mL)
- MIC [6]: 0.12 µM (≈ 0.0386 µg/mL)

Compound: COc1ccc(Cn2ccc3c(-c4cccs4)nc(Cl)nc32)cc1
- MIC [1]: 0.06 µM (≈ 0.0214 µg/mL)
- MIC [2]: < 0.05 µM
- MIC [3]: 0.09 µM (≈ 0.032 µg/mL)
- MIC [4]: 120 µM (≈ 42.7 µg/mL)
- MIC [5]: 0.14 µM (≈ 0.0498 µg/mL)
- MIC [6]: 0.08 µM (≈ 0.0285 µg/mL)

Compound: COc1ccc(Cn2cnc3c(-c4ccco4)ncnc32)cc1
- inhibition at 128 µM [7]: 88%
- MIC [4]: > 128 µM

Compound: COc1ccc(Cn2ccc3c(-c4ccco4)ncnc32)cc1
- MIC [1]: 0.18 µM (≈ 0.055 µg/mL)
- MIC [2]: 0.16 µM (≈ 0.0489 µg/mL)
- inhibition at 128 µM [7]: 82%
- MIC [3]: 0.13 µM (≈ 0.0397 µg/mL)
- MIC [4]: > 128 µM
- MIC [5]: 0.14 µM (≈ 0.0427 µg/mL)
- MIC [6]: 0.1 µM (≈ 0.0305 µg/mL)

Compound: COc1ccc(Cn2ncc3c(-c4ccco4)ncnc32)cc1
- inhibition at 128 µM [7]: 60%
- MIC [4]: > 128 µM

Compound: CN[C@@H]1[C@H](O[C@H]2[C@H](O[C@H]3[C@H](O)[C@@H](O)[C@H](N=C(N)N)[C@@H](O)[C@@H]3N=C(N)N)O[C@@H](C)[C@]2(O)C=O)O[C@@H](CO)[C@H](O)[C@H]1O [STREPTOMYCIN]
- MIC [1]: > 16 µM
- MIC [2]: 0.33 µM (≈ 0.192 µg/mL)
- MIC [3]: 0.13 µM (≈ 0.0756 µg/mL)
- MIC [5]: 0.21 µM (≈ 0.122 µg/mL)
- MIC [6]: 0.98 µM (≈ 0.57 µg/mL)

Compound: CO[C@H]1/C=C/O[C@@]2(C)Oc3c(C)c(O)c4c(O)c(c(/C=N/N5CCN(C)CC5)c(O)c4c3C2=O)NC(=O)/C(C)=C\C=C\[C@H](C)[C@H](O)[C@@H](C)[C@@H](O)[C@@H](C)[C@H](OC(C)=O)[C@@H]1C [RIFAMPIN]
- MIC [1]: 0.04 µM (≈ 0.0329 µg/mL)
- MIC [2]: 0.02 µM (≈ 0.0165 µg/mL)
- MIC [3]: 0.02 µM (≈ 0.0165 µg/mL)
- MIC [5]: > 4 µM
- MIC [6]: 0.02 µM (≈ 0.0165 µg/mL)
